Results taken from ChEMBL document CHEMBL1125249, “Structure-affinity relationships of 12-sulfonyl derivatives of 5,8,8a,9,10,11,12,12a,13,13a-decahydro-6H-isoquino[2,1-g][1 ,6] naphthyridines at alpha-adrenoceptors” (J Med Chem, 1991).

Assays:
[1] = molecular target: T1, Adrenergic receptor alpha-2 (Rattus norvegicus) (UniProt P22086+P19328+P22909)
[2] = molecular target: T2, Adrenergic receptor alpha-2 (Rattus norvegicus, UniProt P22086+P19328+P22909); assay: Binding affinity to alpha-2 adrenergic receptor determined by measurement of [3H]yohimbine displacement from rat cortical membrane
T2 sequence (P22086 whole entry): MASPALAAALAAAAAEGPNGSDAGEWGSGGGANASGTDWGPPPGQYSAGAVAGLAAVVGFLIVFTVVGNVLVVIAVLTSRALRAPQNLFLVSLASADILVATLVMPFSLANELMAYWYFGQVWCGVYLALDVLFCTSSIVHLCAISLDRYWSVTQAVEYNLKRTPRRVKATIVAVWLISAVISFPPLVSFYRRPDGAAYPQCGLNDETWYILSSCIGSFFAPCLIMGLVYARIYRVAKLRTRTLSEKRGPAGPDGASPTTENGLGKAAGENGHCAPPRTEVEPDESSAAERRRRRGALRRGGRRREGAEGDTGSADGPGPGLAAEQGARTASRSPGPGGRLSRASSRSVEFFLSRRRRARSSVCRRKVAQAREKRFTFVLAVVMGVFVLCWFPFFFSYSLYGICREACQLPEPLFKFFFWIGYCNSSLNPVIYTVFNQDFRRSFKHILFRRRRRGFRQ
T2 sequence (P19328 whole entry): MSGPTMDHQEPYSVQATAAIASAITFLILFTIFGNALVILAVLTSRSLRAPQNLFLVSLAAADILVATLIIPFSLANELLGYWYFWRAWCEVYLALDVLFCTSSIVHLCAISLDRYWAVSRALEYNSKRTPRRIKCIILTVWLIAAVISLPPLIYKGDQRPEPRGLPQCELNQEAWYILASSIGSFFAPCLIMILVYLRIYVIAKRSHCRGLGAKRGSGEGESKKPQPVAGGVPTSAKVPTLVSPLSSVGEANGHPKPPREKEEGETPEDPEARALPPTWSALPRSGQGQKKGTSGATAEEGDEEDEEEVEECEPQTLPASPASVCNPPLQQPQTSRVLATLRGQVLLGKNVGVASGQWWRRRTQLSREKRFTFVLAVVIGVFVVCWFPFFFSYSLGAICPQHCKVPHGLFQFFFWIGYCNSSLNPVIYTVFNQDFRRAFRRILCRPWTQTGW
T2 sequence (P22909 whole entry): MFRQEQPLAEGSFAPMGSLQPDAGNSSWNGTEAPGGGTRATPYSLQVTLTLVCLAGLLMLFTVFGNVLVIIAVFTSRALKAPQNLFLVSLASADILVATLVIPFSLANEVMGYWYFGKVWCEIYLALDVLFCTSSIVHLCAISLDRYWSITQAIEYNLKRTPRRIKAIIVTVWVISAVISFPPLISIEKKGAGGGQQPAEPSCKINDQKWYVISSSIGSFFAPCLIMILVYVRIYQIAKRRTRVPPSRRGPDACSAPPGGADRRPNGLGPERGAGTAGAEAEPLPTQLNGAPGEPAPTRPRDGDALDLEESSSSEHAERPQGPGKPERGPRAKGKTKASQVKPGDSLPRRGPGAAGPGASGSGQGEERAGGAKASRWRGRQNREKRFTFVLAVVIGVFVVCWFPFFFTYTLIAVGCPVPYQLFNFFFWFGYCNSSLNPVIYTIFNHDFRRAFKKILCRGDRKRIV

[3] = organism: Cavia porcellus; assay: In vitro reversal of inhibitory effect of UK - 14304 on the contractile response of guinea pig ileum to field stimulation.; type: functional, organism-based; conditions: read-out: pA2 (converted)
Summary of the method: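 Ileum from female Dunkin-Hartley guinea pigs (250-300 g) held in Tyrode solution at 37 °C, gassed with O2, under 1 g tension. Field stimulation at 0.1 Hz (1-ms pulses, supramaximal voltage), with isometric contractions recorded. Cumulative UK-14304 curves were run, the second taken as control. Antagonist was then applied for 40 min before repeat agonist curves.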

[4] = molecular target: T1, Adrenergic receptor alpha-2 (Rattus norvegicus); remark: listed apart in the source
[5] = molecular target: T3, Adrenergic receptor alpha-1 (Rattus norvegicus, UniProt P15823+P23944+P43140); assay: Binding affinity to alpha-1 adrenergic receptor determined by measurement of [3H]prazosin displacement from rat cortical membrane
T3 sequence (P15823 whole entry): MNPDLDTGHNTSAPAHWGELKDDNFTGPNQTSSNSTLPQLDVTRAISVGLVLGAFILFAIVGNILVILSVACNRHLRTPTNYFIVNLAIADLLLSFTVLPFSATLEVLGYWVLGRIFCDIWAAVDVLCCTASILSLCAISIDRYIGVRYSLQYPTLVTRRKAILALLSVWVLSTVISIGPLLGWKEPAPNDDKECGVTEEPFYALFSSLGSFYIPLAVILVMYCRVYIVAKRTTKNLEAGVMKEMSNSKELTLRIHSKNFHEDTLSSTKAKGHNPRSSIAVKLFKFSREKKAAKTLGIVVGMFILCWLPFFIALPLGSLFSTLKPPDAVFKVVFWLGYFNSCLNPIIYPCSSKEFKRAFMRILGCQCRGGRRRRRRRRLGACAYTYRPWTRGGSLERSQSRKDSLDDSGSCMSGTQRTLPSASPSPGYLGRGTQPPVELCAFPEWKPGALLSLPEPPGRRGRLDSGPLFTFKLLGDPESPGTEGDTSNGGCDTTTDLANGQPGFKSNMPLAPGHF
T3 sequence (P23944 whole entry): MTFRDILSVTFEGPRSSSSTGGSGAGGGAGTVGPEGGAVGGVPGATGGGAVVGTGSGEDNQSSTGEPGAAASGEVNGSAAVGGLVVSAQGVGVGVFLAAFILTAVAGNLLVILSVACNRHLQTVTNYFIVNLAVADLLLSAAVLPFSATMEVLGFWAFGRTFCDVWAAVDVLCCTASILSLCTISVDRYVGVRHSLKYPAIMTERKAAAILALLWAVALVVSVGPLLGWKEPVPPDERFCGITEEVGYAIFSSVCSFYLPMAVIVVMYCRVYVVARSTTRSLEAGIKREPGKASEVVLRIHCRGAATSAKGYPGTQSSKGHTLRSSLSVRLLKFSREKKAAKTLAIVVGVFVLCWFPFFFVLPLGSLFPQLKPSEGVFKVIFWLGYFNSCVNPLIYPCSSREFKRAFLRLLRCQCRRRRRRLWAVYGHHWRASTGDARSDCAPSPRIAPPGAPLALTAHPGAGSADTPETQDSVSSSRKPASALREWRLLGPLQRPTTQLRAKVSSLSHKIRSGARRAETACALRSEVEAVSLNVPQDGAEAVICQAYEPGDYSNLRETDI
T3 sequence (P43140 whole entry): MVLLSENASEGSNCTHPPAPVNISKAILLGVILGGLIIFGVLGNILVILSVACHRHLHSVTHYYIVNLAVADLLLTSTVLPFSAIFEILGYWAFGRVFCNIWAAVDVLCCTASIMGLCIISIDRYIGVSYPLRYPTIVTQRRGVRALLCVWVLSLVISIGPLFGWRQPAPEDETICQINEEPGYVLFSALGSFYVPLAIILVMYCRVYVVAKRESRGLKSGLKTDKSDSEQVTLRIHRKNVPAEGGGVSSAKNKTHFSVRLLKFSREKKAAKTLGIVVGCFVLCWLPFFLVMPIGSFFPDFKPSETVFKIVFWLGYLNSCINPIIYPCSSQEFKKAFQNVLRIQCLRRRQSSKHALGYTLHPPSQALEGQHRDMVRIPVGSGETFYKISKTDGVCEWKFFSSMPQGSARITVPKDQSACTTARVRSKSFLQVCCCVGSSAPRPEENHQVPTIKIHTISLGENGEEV
Summary of the method: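 Male Sprague-Dawley rat (150-200 g) cerebral cortex membranes, washed in 50 mM Tris-HCl/0.5 mM EDTA pH 7.4. 250 µg membrane protein incubated with 0.5 nM [3H]prazosin for 30 min at 25 °C in a 0.5 mL volume. Nonspecific binding defined by 10 µM phentolamine. IC50 estimated graphically; Ki calculated by Cheng-Prusoff.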

ID50 [1] [mg/kg]	Log Ki [2]	ID50 [4] [mg/kg]	Log Ki [5]	SMILES	Kb [3] [pM]
0.019	-8.73	1.4	-5.29	CCCS(=O)(=O)N1CCC[C@@H]2CN3CCc4ccccc4[C@@H]3C[C@@H]21	398
0.034	-8.77	0.85	-5.37	CC(C)CS(=O)(=O)N1CCC[C@@H]2CN3CCc4ccccc4[C@@H]3C[C@@H]21	316
